# Assay outcomes (PubChem BioAssay)
# KCNQ1 act = potentiators or activators of human KCNQ1 potassium channel. P51787. CHO-K1 KCNQ1, thallium flux FluxOR fluorescence; active compounds read high. B-score at 10 µM. actives 0.35% (n = 310,000);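 active means fluorescence ratio B-score, a plate-corrected score, at least three library SD, with initial intensity B-score within 5 SD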
#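 Doses: Single concentration per compound, DMSO matched to controls | Test system: KCNQ1-transfected CHO-K1 cells | Timing: 90 min dye loading and 20 min compound exposure, both at room temperature | Measured by: Kinetic FluxOR thallium fluorescence, 10-s 1-Hz baseline, 110-s post-stimulus read | Medium: Assay buffer with matched DMSO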
# hERG protect = shields human hERG channel from block by proarrhythmic agents | CHO-hERG, FluxOR thallium flux, dofetilide IC70 present | activation (rescue from dofetilide block), less the hit threshold, % at 10 µM | actives 0.51% (n = 310,000);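 active means activation above the mean of controls blocked by dofetilide plus 5 SD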;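 further: thallium influx through hERG after potassium depolarization seen as dye fluorescence rise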
# Target sequence (Q12809 whole entry, looked up): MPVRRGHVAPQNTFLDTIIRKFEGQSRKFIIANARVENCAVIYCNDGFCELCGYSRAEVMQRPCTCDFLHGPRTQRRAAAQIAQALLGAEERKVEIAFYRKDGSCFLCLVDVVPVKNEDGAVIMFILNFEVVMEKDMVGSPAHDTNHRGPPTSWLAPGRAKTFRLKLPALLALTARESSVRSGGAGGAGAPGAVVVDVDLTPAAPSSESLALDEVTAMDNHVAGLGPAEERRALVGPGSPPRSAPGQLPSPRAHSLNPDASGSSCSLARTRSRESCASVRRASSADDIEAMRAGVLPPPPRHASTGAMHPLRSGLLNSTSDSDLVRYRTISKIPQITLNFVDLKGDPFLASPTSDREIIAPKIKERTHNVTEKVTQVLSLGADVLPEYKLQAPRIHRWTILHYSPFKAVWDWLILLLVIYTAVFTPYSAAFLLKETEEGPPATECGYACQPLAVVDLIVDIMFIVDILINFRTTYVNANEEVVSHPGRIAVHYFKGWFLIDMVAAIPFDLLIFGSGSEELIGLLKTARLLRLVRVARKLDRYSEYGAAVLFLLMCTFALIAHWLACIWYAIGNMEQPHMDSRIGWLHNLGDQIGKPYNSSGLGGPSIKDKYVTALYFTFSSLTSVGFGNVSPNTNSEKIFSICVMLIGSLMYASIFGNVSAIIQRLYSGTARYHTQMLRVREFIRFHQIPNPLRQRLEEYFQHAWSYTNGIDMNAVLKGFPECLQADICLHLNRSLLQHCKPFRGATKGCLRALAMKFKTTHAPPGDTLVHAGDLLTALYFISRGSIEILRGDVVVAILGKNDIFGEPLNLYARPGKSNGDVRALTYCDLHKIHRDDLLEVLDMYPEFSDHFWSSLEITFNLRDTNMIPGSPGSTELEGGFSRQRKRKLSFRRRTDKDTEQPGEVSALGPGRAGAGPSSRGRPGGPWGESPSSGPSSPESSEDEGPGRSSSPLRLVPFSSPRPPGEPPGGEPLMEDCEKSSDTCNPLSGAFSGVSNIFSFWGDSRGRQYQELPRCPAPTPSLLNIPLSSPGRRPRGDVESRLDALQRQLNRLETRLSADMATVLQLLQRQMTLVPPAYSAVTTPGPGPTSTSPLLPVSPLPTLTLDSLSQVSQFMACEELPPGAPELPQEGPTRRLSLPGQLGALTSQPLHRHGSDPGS
# KCNQ1 block = blocks the human KCNQ1 potassium channel; B-score at 10 µM; actives 1.3% (n = 310,000); CHO-K1 KCNQ1, FluxOR thallium flux fluorescence; active compounds read high; P51787;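 active means compounds whose thallium flux B-score, printed positive for inhibition, exceeds three library SD while starting fluorescence stays within three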;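 further: channel opened by potassium depolarization with thallium stimulus after 20 min compound exposure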
# KCNK9 inh-1 = blocks the human KCNK9 two-pore domain potassium channel | B-score at 10 µM | actives 1.2% (n = 310,000) | HEK293 KCNK9, FluxOR thallium flux fluorescence; active compounds read low;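 active means ratio B-score over 3 SD below the library mean, with starting fluorescence within 5 SD of its mean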;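 further: negative B-score means less thallium flux so channel inhibition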
# KCNK3 inh = human KCNK3 channel inhibition, primary screen; O14649; CHO-KCNK3 thallium flux, FluxOR fluorescence; active compounds read low; B-score at 10 µM; actives 0.84% (n = 340,000);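 active means B-score under library mean minus 4 SD, starting fluorescence ratio at most library mean plus 5 SD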;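 further: more negative B-score means stronger inhibition of thallium flux through KCNK3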
# Kir21 inh = Kir2.1 (mouse) channel inhibition | HEK293-Kir2.1, FluxOR thallium flux fluorescence; active compounds read low | B-score at 10 µM | actives 0.85% (n = 310,000) | AID 1672;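 active means fluorescence ratio B-score at or below minus 3 SD of library scores, with starting-brightness B-score within 2 SD, cut at about -4.2 in these data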;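 further: channel flux triggered by added potassium and thallium sulfate stimulus; B-score of peak minus minimum fluorescence over baseline after thallium stimulus; more negative B-score means stronger Kir2.1 block with less thallium influx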
# hERG inh = blocks human hERG, in counter-screen for Kir2.1 inhibitors | AID 2236 | shares compounds with Kir21 inh | hERG-expressing cells, thallium flux | inhibition, % at 10 µM | actives 20% (n = 320);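 further: host cells are CHO cells stably expressing hERG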
# KCNK9 inh-2 = human KCNK9 off-target activity of Kir2.1 blockers; KCNK9-expressing cells, ion flux inhibition; inhibition, % at 10 µM; actives 5% (n = 320); shares compounds with Kir21 inh
# Kir21 ephys inh = inhibitors of mouse Kir2.1 potassium channel. inhibition, % at 25 µM. AID 463252. actives 71% (n = 320). Kir2.1 cells, automated patch-clamp current inhibition. shares compounds with Kir21 inh
# KCNQ1 inh valid = reconfirmed blocker of the human KCNQ1 potassium channel. shares compounds with KCNQ1 block. KCNQ1 cell line, FluxOR thallium flux fluorescence. inhibition, % at 10 µM. actives 93% (n = 1,600);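 active means primary screen active, with duplicate mean exceeding buffer control mean plus 3 SD of buffer wells, cut at about 28% in these data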;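 further: 0% = buffer control ratio and 100% = XE991 inhibitor control ratio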
# CHO Tl flux = KCNQ1 inhibitor counter-screen hit in parental CHO cells. fluorescence ratio (Tl flux) at 10 µM. actives 21% (n = 1,600). shares compounds with KCNQ1 block. parental CHO-K1, FluxOR thallium flux fluorescence ratio; active compounds read low; zero means no signal rise above baseline;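 active means mean of duplicate thallium-flux fluorescence ratios in parental host cells more than 5 SD below the buffer control mean, cut at about 0.38 in these data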;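 further: ratio is peak minus minimum fluorescence divided by baseline fluorescence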
# KCNQ2 spec = rat KCNQ2 inhibition in KCNQ1 inhibitor specificity screen; shares compounds with KCNQ1 block; KCNQ2 cells, FluxOR thallium flux fluorescence; inhibition, % at 10 µM; actives 71% (n = 1,600);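 active means mean percent inhibition of the KCNQ2 thallium signal more than 5 SD above the buffer-only control wells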;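 further: KCNQ2 expressed in CHO cells; 0% = buffer control wells and 100% = XE-991 inhibitor control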
# KCNQ1-KCNE1 inh = selectivity of KCNQ1 inhibitors: inhibition of human KCNQ1/KCNE1 channel | shares compounds with KCNQ1 block | KCNQ1/KCNE1 cells, FluxOR thallium flux fluorescence | inhibition, % at 10 µM | actives 77% (n = 1,600);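 active means mean percent inhibition of duplicate wells above the buffer-only control mean plus 3 SD of those controls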;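 further: 0% = buffer only wells and 100% = XE-991 inhibitor control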
# * = called active by the depositor; i = inactive; / = no result shown. This is a sample that favours compounds with a hit; in the whole collection about 3.7% have one here. Unless noted, how the calls were made is not given here.
SMILES,KCNQ1 act,hERG protect,KCNQ1 block,KCNK9 inh-1,KCNK3 inh,Kir21 inh,hERG inh,KCNK9 inh-2,Kir21 ephys inh,others
O=C(Nc1ccccc1N1CCOCC1)c1cccc(F)c1,i,-21,i,i,i,0.6,/,/,/,
c1ccc(CNc2c3ccccc3nc3ccccc23)cc1,i,-24,8*,i,i,-8.3*,70%*,i,16%*,KCNQ1 inh valid=39*;CHO Tl flux=0.41;KCNQ2 spec=66%*;KCNQ1-KCNE1 inh=48%*
CCOc1ccc(C(C)=O)cc1CSc1nnnn1-c1ccc(O)cc1,i,-12,i,i,i,-8.4*,i,i,24%*,
Nc1ccc(-c2ccc(N)cc2C(F)(F)F)c(C(F)(F)F)c1,i,-10,i,i,i,-6.4*,i,48%*,i,
O=C(NCc1ccc2c(c1)OCO2)c1cccc(F)c1,i,-5,i,i,i,-0.48,/,/,/,
COc1ccc(/C=C2\SC(=S)N(CCC(=O)NCCCn3ccnc3)C2=O)cc1,i,-13,i,i,i,0.48,/,/,/,
COc1cccc(C(C)NC(=S)NCc2ccc(Cl)cc2)c1 (centres undefined),i,-20,8*,i,i,-7.8*,i,i,31%*,KCNQ1 inh valid=0;CHO Tl flux=0.52;KCNQ2 spec=i;KCNQ1-KCNE1 inh=i
COc1ccc(S(=O)(=O)N2CCC(C(=O)NC3CC3)CC2)cc1OC,i,-14,i,i,i,0.12,/,/,/,
Cc1ccc(NC(=O)C2=C(O)c3ccccc3N(C)S2(=O)=O)cc1,i,-3,i,i,i,-1,/,/,/,
Cc1ccc2nc(NCc3ccccc3)[nH]c2c1,i,-21,i,i,i,-10*,i,31%*,72%*,
O=C(OCC(=O)c1cccs1)c1ccccc1,i,-12,i,i,i,0.23,/,/,/,
O=c1[nH]nc(Sc2ncnc3sccc23)n1CCc1ccccc1,i,-8,i,i,i,-1.5,/,/,/,
CCc1cc(-c2n[nH]c(C)c2-c2nc(C)cs2)c(O)cc1OC,i,-15,i,i,i,-11*,i,i,6.3%*,
CC(C)NC(=O)c1ccc(CN2CCC(Cc3ccccc3)CC2)cc1,i,-4,i,i,i,-0.22,/,/,/,
CC(C)(C)OC(=O)NCCc1nnc(SCc2ccc(Cl)cc2)o1,i,-18,i,i,i,-16*,i,i,74%*,
CCOP(=O)(OCC)C(Nc1ccc(C)cc1)c1ccco1 (centres undefined),i,-13,i,i,i,-0.97,/,/,/,
COc1ccccc1CN(C(=O)CNC(=O)c1ccco1)C(C(=O)NCC1CCCO1)c1ccccc1 (centres undefined),i,-26,i,i,i,-1.5,/,/,/,
O=C1C(=O)N(CCN2CCOCC2)C(c2cccnc2)/C1=C(/O)c1ccccc1 (centres undefined),i,-8,i,i,/,1.4,/,/,/,
